Results from different studies.
PRMT3: Protein arginine N-methyltransferase 3 (PRMT3, Homo sapiens, UniProt O60678)
LDHA: L-lactate dehydrogenase A chain (LDHA, Homo sapiens, UniProt P00338)
Rps6ka1: Ribosomal protein S6 kinase alpha-1 (Rps6ka1, Rattus norvegicus, UniProt Q63531)
MAOA: Amine oxidase [flavin-containing] A (MAOA, Homo sapiens, UniProt P21397)
GSR: Glutathione reductase, mitochondrial (GSR, Homo sapiens, UniProt P00390)
CDKL2: Cyclin-dependent kinase-like 2 (CDKL2, Homo sapiens, UniProt Q92772)
Oprk1: Kappa-type opioid receptor (Oprk1, Rattus norvegicus, UniProt P34975)
ADRA1A: Alpha-1A adrenergic receptor (ADRA1A, Homo sapiens, UniProt P35348)

N=C(NCCCSC[C@H]1O[C@@H](n2cnc3c(NCCCc4ccccc4)ncnc32)[C@H](O)[C@@H]1O)NCC1CCC1  inhibition (PRMT3; enzyme activity, inhibitor, fluorescence; 10 µM): 0%
COC(=O)CN=c1scc(-c2ccccc2)n1-c1ccccc1C  inhibition (LDHA; enzyme activity, inhibitor, fluorescence; 100 µM, pH 7.2): 43%
Cc1ccc(Nc2nccc(N(C)c3ccc4c(C)n(C)nc4c3)n2)cc1S(N)(=O)=O  inhibition (Rps6ka1; enzyme activity, inhibitor; 10 µM): 41%
N=C(NCCCSC[C@H]1O[C@@H](n2cnc3c(NCCCc4ccccc4)ncnc32)[C@H](O)[C@@H]1O)NC1CCC1  inhibition (PRMT3; enzyme activity, inhibitor, fluorescence; 10 µM): -37.6%
N#Cc1ccc(NC(=O)c2ccc3c(c2)OCO3)cc1  inhibition (MAOA; enzyme activity, inhibitor; 1 µM, 20 min): 38%
CC(C)CCN[C@@H]1C[C@@H](c2ccc(Cl)c(Cl)c2)c2ccccc21 (relative stereo)  inhibition (GSR; enzyme activity, inhibitor; 25 µM): < 12%
N=C(NCCCSC[C@H]1O[C@@H](n2cnc3c(NCCCc4ccccc4)ncnc32)[C@H](O)[C@@H]1O)NCc1ccccc1  inhibition (PRMT3; enzyme activity, inhibitor, fluorescence; 10 µM): -4.37%
CCN(CC)CCNC(=O)c1c(C)[nH]c(/C=C2\C(=O)Nc3ccc(F)cc32)c1C  inhibition (CDKL2; binding, competition with immobilised ligand; 10 µM): 92%
CNC(=O)c1cc(Oc2ccc(NC(=O)Nc3ccc(Cl)c(C(F)(F)F)c3)cc2)ccn1  inhibition (Rps6ka1; enzyme activity, inhibitor; 0.3 µM): 11%
COC(=O)CN=c1scc(-c2ccccc2)n1-c1ccccc1  inhibition (LDHA; enzyme activity, inhibitor, fluorescence; 100 µM, pH 7.2): 33%
CNC(=O)[C@@]12C[C@@H]1[C@@H](n1cnc3c(NC)nc(C#Cc4ccc(Cl)s4)nc31)[C@H](O)[C@@H]2O  inhibition (Translocator protein (Tspo, Rattus norvegicus, UniProt P16257); ligand displacement, radioligand; 10 µM): 60 to 70%
N=C(NCCCSC[C@H]1O[C@@H](n2cnc3c(NCCCc4ccccc4)ncnc32)[C@H](O)[C@@H]1O)NCC1CC1  inhibition (PRMT3; enzyme activity, inhibitor, fluorescence; 10 µM): -19.4%
CN(C)C1CCN(CC#Cc2nn(C3CCCC3)c3nc(NCc4ccccc4)ncc23)C1 (stereo not shown)  inhibition (Serine/threonine-protein kinase MARK2 (MARK2, Homo sapiens, UniProt Q7KZI7); enzyme activity, inhibitor, FRET; 0.1 µM): 4%
O=C(Nc1ccc([N+](=O)[O-])cc1[N+](=O)[O-])c1ccccc1O  inhibition (MAOA; enzyme activity, inhibitor; 1 µM, 20 min): 49%
COc1ccc(/C=C/C(=O)N2CCc3ccccc3C2)cc1OC  inhibition (MAOA; enzyme activity, inhibitor, fluorescence; 62.5 µM): 11.3%
N#Cc1ccc2c(ccn2CCC2CCN(C(=O)OC(C(F)(F)F)C(F)(F)F)CC2)c1  inhibition (Fatty-acid amide hydrolase 1 (Faah, Rattus norvegicus, UniProt P97612); enzyme activity, inhibitor; 10 µM): 45%
O=C1N=C(N2CCCCN2)S/C1=C\c1ccc(F)cc1O  inhibition (Oprk1; ligand displacement, radioligand; 10 µM): 11%
CCCNc1nc2ccccc2n1Cc1ccc(Cl)cc1  inhibition (ADRA1A; ligand displacement; 10 µM): -2.69%
COc1cc([N+](=O)[O-])ccc1NC(=O)c1ccc(Cl)cc1  inhibition (MAOA; enzyme activity, inhibitor; 1 µM, 20 min): 2%
COc1cc(NC(C)=O)c(Cl)cc1C(=O)Nc1nccs1  inhibition (ADRA1A; cell-free assay; 10 µM): 13.9%
Cc1cc([N+](=O)[O-])ccc1NC(=O)c1ccc2c(c1)OCO2  inhibition (MAOA; enzyme activity, inhibitor; 1 µM, 20 min): 7%
COc1ccc(CN[C@@H]2C[C@@H](c3ccc(Cl)c(Cl)c3)c3ccccc32)cc1 (relative stereo)  inhibition (GSR; enzyme activity, inhibitor; 25 µM): < 12%
O=C(Nc1ccc([N+](=O)[O-])cc1Cl)c1ccc2c(c1)OCO2  inhibition (MAOA; enzyme activity, inhibitor; 1 µM, 20 min): 9%
N#Cc1cc(Cn2c(N3CCCC3)nc3ccccc32)ccc1F  inhibition (ADRA1A; ligand displacement; 10 µM): -11.7%
CCCCNC(=N)NCCCSC[C@H]1O[C@@H](n2cnc3c(NCCCc4ccccc4)ncnc32)[C@H](O)[C@@H]1O  inhibition (PRMT3; enzyme activity, inhibitor, fluorescence; 10 µM): 11.1%
O=C(c1ccc(Cl)cc1)N(Cc1ccccc1)C1CCCCC1  inhibition (Oprk1; ligand displacement, radioligand; 10 µM): 82%
CN1CC(Oc2cnc(C#N)cc2-c2ccn3nc(NC(=O)C4CC4)cc3c2)C1  inhibition (CDKL2; enzyme activity, inhibitor; 1 µM): -18%
N=C(NCCCSC[C@H]1O[C@@H](n2cnc3c(NCCCc4ccccc4)ncnc32)[C@H](O)[C@@H]1O)NCCc1ccccc1  inhibition (PRMT3; enzyme activity, inhibitor, fluorescence; 10 µM): 1.64%
COC(=O)CN=c1scc(-c2ccccc2)n1-c1ccc(Cl)cc1  inhibition (LDHA; enzyme activity, inhibitor, fluorescence; 100 µM, pH 7.2): 41%
O=C(Nc1ccc(C(F)(F)F)cc1)c1cc(Cl)ccc1O  inhibition (MAOA; enzyme activity, inhibitor; 1 µM, 20 min): 82%
Oc1cccc(Nc2nc(-c3ccc(F)cc3F)cs2)c1  inhibition (Histamine H2 receptor (HRH2, Homo sapiens, UniProt P25021); cell-free assay; 10 µM): -33.9%
Nc1ncnc2c1ncn2[C@@H]1O[C@H](CSCCNC(=O)NCc2ccccc2)[C@@H](O)[C@H]1O  inhibition (PRMT3; enzyme activity, inhibitor, radiometric; 10 µM): > 95%
CC[C@H](C)[C@H](NC(=O)[C@H](CCC(N)=O)NC(=O)[C@H](CC(C)C)NC(=O)[C@H](CCSC)NC(=O)[C@H](CCCCN)NC(=O)[C@H](CO)NC(=O)[C@H](CO)NC(=O)[C@H](CCSC)NC(=O)[C@H](CC(C)C)NC(=O)[C@H](CC(N)=O)NC(=O)[C@@H](NC(=O)[C@@H](NC(=O)[C@H](CO)NC(=O)[C@H](CC(C)C)NC(=O)[C@H](CS)NC(=O)[C@H](CCCNC(=N)N)NC(=O)[C@H](CC(=O)O)NC(=O)[C@H](Cc1c[nH]c2ccccc12)NC(=O)[C@H](Cc1ccccc1)NC(=O)[C@H](C)NC(=O)[C@H](CCC(=O)O)NC(=O)[C@@H](N)CCCCN)C(C)C)[C@@H](C)CC)C(=O)N[C@@H](CC(N)=O)C(=O)N[C@@H](C)C(=O)O  inhibition (Cyclin-dependent kinase 5, with p25 (CDK5, Homo sapiens, UniProt Q00535); enzyme activity, inhibitor, radiometric; 50 µM): 20%
O=C(Nc1cccc(Cl)c1)c1cc(Cl)ccc1O  inhibition (MAOA; enzyme activity, inhibitor; 1 µM, 20 min): 15%
C#CCNC(=N)NCCCSC[C@H]1O[C@@H](n2cnc3c(NCCCc4ccccc4)ncnc32)[C@H](O)[C@@H]1O  inhibition (PRMT3; enzyme activity, inhibitor, fluorescence; 10 µM): 6.56%
CC1=C(C(=O)Nc2ccc([N+](=O)[O-])cc2Cl)Cc2ccccc21  inhibition (MAOA; enzyme activity, inhibitor; 1 µM, 20 min): -3%
Cc1ccc(-n2nc(C(C)(C)C)cc2NC(=O)Nc2ccc(OCCN3CCOCC3)c3ccccc23)cc1  inhibition (Tyrosine-protein phosphatase non-receptor type 1 (PTPN1, Homo sapiens, UniProt P18031); enzyme activity, inhibitor; 10 µM): 18%
